Active and inactive are the calls of the source. The calls are words filed in the database; no cut-off is given here.
How the values were obtained:
[1] = Volume of distribution at steady state in mouse at 25 mg/kg, iv; type: ADME, organism-based; parameters: dose 25 mg/kg, route intravenous; conditions: in vivo, read-out: Vdss
How it was run: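 Mouse PK, average of three animals. Solution formulation in PG/Tween80/water (40:10:50), given orally at 120 mg/kg or iv at 25 mg/kg. Tmax taken from the oral arm; Vss taken from the iv arm.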

[2] = target: T1, Epidermal growth factor receptor and ErbB2 (HER1 and HER2) (Homo sapiens) (UniProt P04626+P00533); experiment: Inhibition of HER1/HER2-mediated AKT phosphorylation in human GEO cells by Western blot; type: cell-based
[3] = target: Receptor tyrosine-protein kinase erbB-2 (Homo sapiens, UniProt P04626); experiment: Inhibition of human recombinant HER2 expressed in Sf9 cells by liquid scintillation counting
[4] = Oral bioavailability in mouse at 120 mg/kg; type: ADME, organism-based; conditions: in vivo
[5] = Cmax in rat at 10 mg/kg, po; type: ADME, organism-based; parameters: dose 10 mg/kg, route oral; conditions: in vivo
[6] = target: T1, Epidermal growth factor receptor and ErbB2 (HER1 and HER2) (Homo sapiens); experiment: Inhibition of epidermal growth factor-induced HER1/HER2 heterodimer formation in human AU565 cells at 1 uM by immunoprecipitation; type: cell-based
[7] = Mean residence time in cynomolgus monkey at 5 mg/kg, iv; type: ADME, organism-based, Macaca fascicularis; parameters: dose 5 mg/kg, route intravenous; conditions: in vivo
[8] = tested on: NCI-N87; experiment: Antiproliferative activity against human NCI-N87 cells after 72 hrs by MTT assay; type: functional, cell-based; conditions: NCI-N87, 72 h
[9] = Cmax in BALB/c mouse at 50 mg/kg, po; type: ADME, organism-based; parameters: dose 50 mg/kg, route oral; conditions: in vivo
[10] = Protein binding in mouse plasma at 10 uM by equilibrium dialysis; type: ADME, cell-free; conditions: read-out: PPB (converted)
[11] = Clearance in mouse at 25 mg/kg, iv; type: ADME, organism-based; parameters: dose 25 mg/kg, route intravenous; conditions: in vivo
[12] = tested on: L2987; experiment: Antitumor activity against human L2987 cells xenografted in athymic mouse at 180 mg/kg, po qd for 14 days; type: functional; conditions: L2987, 336 h, read-out: TGI
How it was run: (§1)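 Xenograft-bearing mice dosed orally once daily in propylene glycol/Tween80/water (40:10:50). TGI taken as percent tumor growth inhibition during treatment; significance from mean tumor weight at end of treatment; body weight loss and morbidity monitored.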

[13] = Oral bioavailability in dog at 25 mg/kg; type: ADME, organism-based, Canis lupus familiaris; conditions: in vivo
[14] = tested on: L2987; experiment: Antitumor activity against human L2987 cells xenografted in athymic mouse at 30 mg/kg, po qd for 14 days; type: functional; conditions: L2987, 336 h, read-out: TGI; how it was run: as §1
[15] = AUC (0 to 24 hrs) in rat at 10 mg/kg, po; type: ADME, organism-based; parameters: time < 24 hr, dose 10 mg/kg, route oral; conditions: plasma
[16] = Oral bioavailability in cynomolgus monkey at 5 mg/kg; type: ADME, organism-based, Macaca fascicularis; conditions: in vivo
[17] = target: Cytochrome P450 2C9 (Homo sapiens, UniProt P11712); experiment: Inhibition of human CYP2C9; type: ADME
[18] = Antiproliferative activity against mouse SAL2 cells after 72 hrs by MTT assay; type: functional, cell-based; conditions: SAL2, 72 h
[19] = tested on: NCI-N87; experiment: Antitumor activity against human NCI-N87 cells xenografted in athymic mouse at 60 mg/kg, po qd for 21 days; type: functional; conditions: NCI-N87, 504 h, read-out: TGI; how it was run: as §1
[20] = AUC (0 to 4 hrs) in BALB/c mouse at 50 mg/kg, po; type: ADME, organism-based; parameters: time < 4 hr, dose 50 mg/kg, route oral; conditions: plasma
[21] = Mean residence time in mouse at 25 mg/kg, iv; type: ADME, organism-based; parameters: dose 25 mg/kg, route intravenous; conditions: in vivo
[22] = target: T1, Epidermal growth factor receptor and ErbB2 (HER1 and HER2) (Homo sapiens); experiment: Inhibition of HER1/HER2-mediated MAPK phosphorylation in human GEO cells by Western blot; type: cell-based
[23] = Antitumor activity against human GEO cells xenografted in athymic mouse at 180 mg/kg, po qd for 14 days; type: functional; conditions: 336 h, read-out: TGI; how it was run: as §1
[24] = Clearance in rat at 2.5 mg/kg, iv; type: ADME, organism-based; parameters: dose 2.5 mg/kg, route intravenous; conditions: in vivo
[25] = Antitumor activity against human KPL4 cells xenografted in athymic mouse at 60 mg/kg, po qd for 21 days; type: functional; conditions: KPL4, 504 h, read-out: TGI; how it was run: as §1
[26] = Clearance in dog at 1.5 mg/kg, iv; type: ADME, organism-based, Canis lupus familiaris; parameters: dose 1.5 mg/kg, route intravenous; conditions: in vivo
[27] = Tmax in dog at 25 mg/kg, po; type: ADME, organism-based, Canis lupus familiaris; parameters: dose 25 mg/kg, route oral; conditions: in vivo
How it was run: (§2)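 Dog PK, average of two animals. Compound dosed as a PEG400/Tween80/water (50:0.1:50) solution, orally at 25 mg/kg and iv at 1.5 mg/kg. Oral data give Tmax; iv data give Vss.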

[28] = AUC (0 to 24 hrs) in mouse at 120 mg/kg, po; type: ADME, organism-based; parameters: time < 24 hr, dose 120 mg/kg, route oral; conditions: plasma
How it was run: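 Mice were dosed orally at 120 mg/kg as a solution in PG/Tween80/water (40:10:50).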

[29] = Oral bioavailability in rat at 10 mg/kg; type: ADME, organism-based; conditions: in vivo
[30] = target: Voltage-gated inwardly rectifying potassium channel KCNH2 (Homo sapiens, UniProt Q12809); experiment: Inhibition of human ERG expressed in HEK cells; type: cell-based, HEK293
[31] = Antitumor activity against human KPL4 cells xenografted in athymic mouse at 180 mg/kg, po qd for 21 days; type: functional; conditions: KPL4, 504 h, read-out: TGI; how it was run: as §1
[32] = Protein binding in cynomolgus monkey plasma at 10 uM by equilibrium dialysis; type: ADME, cell-free, Macaca fascicularis; conditions: read-out: PPB (converted)
[33] = target: Cytochrome P450 2C19 (Homo sapiens, UniProt P33261); experiment: Inhibition of human CYP2C19; type: ADME
[34] = Mean residence time in dog at 1.5 mg/kg, iv; type: ADME, organism-based, Canis lupus familiaris; parameters: dose 1.5 mg/kg, route intravenous; conditions: in vivo
[35] = Half life in dog plasma at 25 mg/kg, po; type: ADME, organism-based, Canis lupus familiaris; parameters: dose 25 mg/kg, route oral
[36] = tested on: NCI-N87; experiment: Antitumor activity against human NCI-N87 cells xenografted in athymic mouse at 120 mg/kg, po qd for 21 days; type: functional; conditions: NCI-N87, 504 h, read-out: TGI; how it was run: as §1
[37] = Tmax in cynomolgus monkey at 5 mg/kg, po; type: ADME, organism-based, Macaca fascicularis; parameters: dose 5 mg/kg, route oral; conditions: in vivo
How it was run: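 Monkey PK, mean of two animals. Compound given as a solution in PEG400/Tween80/water (50:0.1:50), 5 mg/kg both orally and iv. Tmax from the oral route; steady-state volume of distribution from the iv route.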

[38] = AUC (0 to 24 hrs) in cynomolgus monkey at 5 mg/kg, po; type: ADME, organism-based, Macaca fascicularis; parameters: time < 24 hr, dose 5 mg/kg, route oral; conditions: plasma
How it was run: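 Monkeys were dosed orally at 5 mg/kg as a solution in PEG400/Tween80/water (50:0.1:50).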

[39] = Clearance in cynomolgus monkey at 5 mg/kg, iv; type: ADME, organism-based, Macaca fascicularis; parameters: dose 5 mg/kg, route intravenous; conditions: in vivo
[40] = Intrinsic permeability in human Caco-2 cells; type: ADME, cell-based; conditions: read-out: permeability
[41] = Protein binding in rat plasma at 10 uM by equilibrium dialysis; type: ADME, cell-free; conditions: read-out: PPB (converted)
[42] = Half life in cynomolgus monkey plasma at 5 mg/kg, po; type: ADME, organism-based, Macaca fascicularis; parameters: dose 5 mg/kg, route oral
[43] = organism: Mus musculus; experiment: Toxicity in athymic mouse bearing human tumor cells assessed as weight loss; type: organism-based
How it was run: (§3)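 Mice carried human tumor xenografts (L2987, GEO, KPL4, N87) and were dosed orally once daily in propylene glycol/Tween80/water (40:10:50), with a q.d. × 21 schedule given. The L2987 dose levels included 30, 60 and 180 mg/kg. Toxicity was monitored during treatment as significant weight loss or morbidity.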

[44] = Volume of distribution at steady state in dog at 1.5 mg/kg, iv; type: ADME, organism-based, Canis lupus familiaris; parameters: dose 1.5 mg/kg, route intravenous; conditions: in vivo, read-out: Vdss; how it was run: as §2
[45] = target: Receptor tyrosine-protein kinase erbB-4 (Homo sapiens, UniProt Q15303); experiment: Inhibition of human recombinant HER4 expressed in Sf9 cells by liquid scintillation counting
[46] = organism: Mus musculus; experiment: Toxicity in athymic mouse bearing human tumor cells assessed as mortality; type: organism-based; how it was run: as §3
[47] = target: T1, Epidermal growth factor receptor and ErbB2 (HER1 and HER2) (Homo sapiens); experiment: Inhibition of HER1/HER2 phosphorylation in human N87 cells by Western blot; type: cell-based; conditions: NCI-N87

Receptor tyrosine-protein kinase erbB-4, sequence (Q15303 whole entry): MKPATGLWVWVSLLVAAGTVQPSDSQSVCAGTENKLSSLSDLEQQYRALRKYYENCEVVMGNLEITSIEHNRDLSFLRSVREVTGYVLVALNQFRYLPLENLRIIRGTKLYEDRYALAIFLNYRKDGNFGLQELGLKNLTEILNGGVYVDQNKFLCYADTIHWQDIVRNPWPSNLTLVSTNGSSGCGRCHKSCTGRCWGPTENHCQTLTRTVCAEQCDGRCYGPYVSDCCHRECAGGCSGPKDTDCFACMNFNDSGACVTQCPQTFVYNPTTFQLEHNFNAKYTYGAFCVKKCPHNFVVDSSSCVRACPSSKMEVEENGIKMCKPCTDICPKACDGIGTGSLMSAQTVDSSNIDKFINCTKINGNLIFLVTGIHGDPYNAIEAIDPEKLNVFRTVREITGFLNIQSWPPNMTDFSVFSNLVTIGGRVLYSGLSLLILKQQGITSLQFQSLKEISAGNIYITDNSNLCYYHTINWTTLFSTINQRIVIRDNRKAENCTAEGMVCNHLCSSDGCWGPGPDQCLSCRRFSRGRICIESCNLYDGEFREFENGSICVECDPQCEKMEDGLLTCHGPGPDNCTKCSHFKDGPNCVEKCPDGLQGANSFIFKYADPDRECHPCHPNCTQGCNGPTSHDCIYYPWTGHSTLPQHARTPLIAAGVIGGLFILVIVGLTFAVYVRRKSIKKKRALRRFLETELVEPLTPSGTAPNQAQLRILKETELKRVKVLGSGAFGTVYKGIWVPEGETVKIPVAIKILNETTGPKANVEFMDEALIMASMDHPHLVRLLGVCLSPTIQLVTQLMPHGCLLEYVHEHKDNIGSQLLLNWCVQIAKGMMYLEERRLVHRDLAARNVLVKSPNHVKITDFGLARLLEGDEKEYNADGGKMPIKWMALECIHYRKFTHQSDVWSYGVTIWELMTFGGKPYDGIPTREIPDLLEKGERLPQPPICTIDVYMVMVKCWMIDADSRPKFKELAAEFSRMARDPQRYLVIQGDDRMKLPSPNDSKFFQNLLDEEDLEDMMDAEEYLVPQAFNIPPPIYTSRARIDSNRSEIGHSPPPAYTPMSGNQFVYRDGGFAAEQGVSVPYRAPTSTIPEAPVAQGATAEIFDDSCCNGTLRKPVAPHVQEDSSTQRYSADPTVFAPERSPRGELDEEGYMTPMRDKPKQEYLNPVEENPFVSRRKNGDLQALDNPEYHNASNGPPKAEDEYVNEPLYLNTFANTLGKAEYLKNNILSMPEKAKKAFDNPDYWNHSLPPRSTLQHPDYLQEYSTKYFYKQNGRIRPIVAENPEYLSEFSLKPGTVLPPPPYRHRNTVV
Cytochrome P450 2C19, sequence (P33261 whole entry): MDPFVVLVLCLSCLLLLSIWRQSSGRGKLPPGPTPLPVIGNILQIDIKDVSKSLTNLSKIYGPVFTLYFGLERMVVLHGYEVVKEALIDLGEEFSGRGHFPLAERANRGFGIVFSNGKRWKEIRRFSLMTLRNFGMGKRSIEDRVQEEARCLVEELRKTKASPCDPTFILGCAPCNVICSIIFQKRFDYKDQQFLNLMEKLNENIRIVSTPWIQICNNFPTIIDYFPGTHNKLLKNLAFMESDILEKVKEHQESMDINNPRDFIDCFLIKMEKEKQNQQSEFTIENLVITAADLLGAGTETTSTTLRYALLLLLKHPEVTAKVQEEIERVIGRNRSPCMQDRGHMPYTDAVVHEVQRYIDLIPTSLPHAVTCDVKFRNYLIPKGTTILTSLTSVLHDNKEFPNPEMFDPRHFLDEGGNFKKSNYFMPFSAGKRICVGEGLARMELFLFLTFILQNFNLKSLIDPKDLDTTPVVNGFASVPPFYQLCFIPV
Receptor tyrosine-protein kinase erbB-2, sequence (P04626 whole entry): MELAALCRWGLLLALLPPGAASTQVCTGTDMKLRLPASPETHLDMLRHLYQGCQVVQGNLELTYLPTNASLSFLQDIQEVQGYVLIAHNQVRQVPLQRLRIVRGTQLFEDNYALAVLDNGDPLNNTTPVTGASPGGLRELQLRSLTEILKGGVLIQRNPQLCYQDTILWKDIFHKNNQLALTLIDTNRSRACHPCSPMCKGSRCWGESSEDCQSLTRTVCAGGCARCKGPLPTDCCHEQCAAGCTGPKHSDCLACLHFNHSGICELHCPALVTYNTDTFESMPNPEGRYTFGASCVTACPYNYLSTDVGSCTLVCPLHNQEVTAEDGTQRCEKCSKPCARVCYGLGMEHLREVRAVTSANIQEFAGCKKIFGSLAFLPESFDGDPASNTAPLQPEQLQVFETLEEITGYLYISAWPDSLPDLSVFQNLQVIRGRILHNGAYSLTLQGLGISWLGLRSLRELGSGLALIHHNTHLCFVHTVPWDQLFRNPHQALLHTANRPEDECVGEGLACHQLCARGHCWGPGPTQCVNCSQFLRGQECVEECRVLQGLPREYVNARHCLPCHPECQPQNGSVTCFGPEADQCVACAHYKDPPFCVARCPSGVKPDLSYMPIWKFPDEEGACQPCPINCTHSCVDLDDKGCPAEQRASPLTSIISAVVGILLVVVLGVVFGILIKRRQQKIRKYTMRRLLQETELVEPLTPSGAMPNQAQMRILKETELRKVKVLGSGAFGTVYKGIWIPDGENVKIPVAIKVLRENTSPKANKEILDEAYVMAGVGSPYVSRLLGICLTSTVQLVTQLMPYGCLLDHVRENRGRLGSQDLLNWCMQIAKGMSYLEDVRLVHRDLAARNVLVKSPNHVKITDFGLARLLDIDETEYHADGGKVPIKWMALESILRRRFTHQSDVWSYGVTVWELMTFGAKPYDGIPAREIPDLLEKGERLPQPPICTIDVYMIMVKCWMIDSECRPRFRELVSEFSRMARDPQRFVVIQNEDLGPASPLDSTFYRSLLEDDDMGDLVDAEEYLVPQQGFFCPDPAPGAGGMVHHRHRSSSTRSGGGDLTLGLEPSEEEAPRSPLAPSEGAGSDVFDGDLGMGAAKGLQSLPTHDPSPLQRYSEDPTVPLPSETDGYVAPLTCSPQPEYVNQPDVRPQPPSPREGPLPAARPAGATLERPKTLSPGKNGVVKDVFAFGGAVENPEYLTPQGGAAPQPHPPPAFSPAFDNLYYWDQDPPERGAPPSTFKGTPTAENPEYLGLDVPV
Voltage-gated inwardly rectifying potassium channel KCNH2, sequence (Q12809 whole entry): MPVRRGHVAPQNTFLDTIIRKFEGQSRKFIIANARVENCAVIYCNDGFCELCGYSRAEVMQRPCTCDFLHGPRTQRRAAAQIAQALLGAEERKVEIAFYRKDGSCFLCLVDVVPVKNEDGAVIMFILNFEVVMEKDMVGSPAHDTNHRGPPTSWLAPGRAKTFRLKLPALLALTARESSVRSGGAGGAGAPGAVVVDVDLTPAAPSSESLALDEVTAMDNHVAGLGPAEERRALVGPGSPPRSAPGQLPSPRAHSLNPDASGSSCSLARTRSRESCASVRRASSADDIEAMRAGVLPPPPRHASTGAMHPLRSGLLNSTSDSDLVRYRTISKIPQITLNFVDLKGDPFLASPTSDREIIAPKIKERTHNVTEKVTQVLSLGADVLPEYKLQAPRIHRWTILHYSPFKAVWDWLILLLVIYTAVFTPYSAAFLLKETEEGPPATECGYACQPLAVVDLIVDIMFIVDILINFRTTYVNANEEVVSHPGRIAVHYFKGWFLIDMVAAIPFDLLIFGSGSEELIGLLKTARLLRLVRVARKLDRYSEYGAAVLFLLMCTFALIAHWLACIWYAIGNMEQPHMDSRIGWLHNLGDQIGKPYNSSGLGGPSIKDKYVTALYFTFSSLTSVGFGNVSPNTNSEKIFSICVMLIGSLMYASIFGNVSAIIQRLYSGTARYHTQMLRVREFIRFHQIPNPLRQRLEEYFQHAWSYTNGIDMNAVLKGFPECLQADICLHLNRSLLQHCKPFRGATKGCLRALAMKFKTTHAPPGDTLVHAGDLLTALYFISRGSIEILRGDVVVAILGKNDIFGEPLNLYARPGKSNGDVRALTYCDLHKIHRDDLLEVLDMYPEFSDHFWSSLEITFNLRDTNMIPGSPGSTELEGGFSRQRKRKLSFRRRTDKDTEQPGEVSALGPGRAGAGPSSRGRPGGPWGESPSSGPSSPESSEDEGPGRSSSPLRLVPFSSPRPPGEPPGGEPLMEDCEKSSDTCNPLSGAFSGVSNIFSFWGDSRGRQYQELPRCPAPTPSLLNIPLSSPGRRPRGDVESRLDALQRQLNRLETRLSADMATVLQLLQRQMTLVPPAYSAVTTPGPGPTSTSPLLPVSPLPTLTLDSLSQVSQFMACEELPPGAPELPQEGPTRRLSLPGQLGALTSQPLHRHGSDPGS
Cytochrome P450 2C9, sequence (P11712 whole entry): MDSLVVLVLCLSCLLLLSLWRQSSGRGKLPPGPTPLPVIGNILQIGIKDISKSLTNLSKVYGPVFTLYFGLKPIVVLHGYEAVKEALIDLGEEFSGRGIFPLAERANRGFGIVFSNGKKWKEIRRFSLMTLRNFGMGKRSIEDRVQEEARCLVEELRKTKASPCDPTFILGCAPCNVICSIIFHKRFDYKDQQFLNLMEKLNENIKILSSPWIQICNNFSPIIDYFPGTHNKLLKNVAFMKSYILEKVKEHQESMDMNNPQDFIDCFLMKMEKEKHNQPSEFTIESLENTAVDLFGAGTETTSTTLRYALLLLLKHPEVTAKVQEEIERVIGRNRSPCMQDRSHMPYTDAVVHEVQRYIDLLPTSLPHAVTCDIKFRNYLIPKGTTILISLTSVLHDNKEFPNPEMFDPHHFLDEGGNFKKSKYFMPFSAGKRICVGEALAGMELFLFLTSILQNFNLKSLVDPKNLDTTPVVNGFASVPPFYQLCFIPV

Cc1c(NC(=O)OC[C@@H]2COCCN2)cn2ncnc(Nc3ccc4c(cnn4Cc4cccc(F)c4)c3)c12 [AC-480]
Vd [1]: 4.7 L/kg | inhibition [2]: Dose-dependent effect | IC50 [3]: 22 nM | bioavailability [4]: 83% | Cmax [5]: 600 nM | inhibition [6]: Active | MRT [7]: 6.4 h | IC50 [8]: 450 nM | Cmax [9]: 4100 nM | fraction unbound at 10 µM [10]: 0.017 | clearance [11]: 21.3 mL/min/kg | inhibition in vivo at 180 mg/kg [12]: 99% | bioavailability [13]: 49% | inhibition in vivo at 30 mg/kg [14]: < 50% | AUC(0-t) at 24 h [15]: 2.9 µM·h | bioavailability [16]: 31% | IC50 [17]: 12000 nM | IC50 [18]: 240 nM | inhibition in vivo at 60 mg/kg [19]: 39% | AUC(0-t) at 4 h [20]: 13.3 µM·h | MRT [21]: 3.7 h | inhibition [22]: Dose-dependent effect | inhibition in vivo at 180 mg/kg [23]: 88% | clearance [24]: 41.6 mL/min/kg | inhibition in vivo at 60 mg/kg [25]: 61% | clearance [26]: 24.8 mL/min/kg | Tmax [27]: 2.3 h | AUC(0-t) at 24 h [28]: 147 µM·h | bioavailability [29]: 40% | IC50 [30]: 4000 nM | inhibition in vivo at 180 mg/kg [31]: 129% | fraction unbound at 10 µM [32]: 0.031 | IC50 [33]: 10000 nM | MRT [34]: 6.9 h | half-life [35]: 7.2 h | inhibition in vivo at 120 mg/kg [36]: 81% | Tmax [37]: 1.5 h | AUC(0-t) at 24 h [38]: 3.6 µM·h | clearance [39]: 10.5 mL/min/kg | Papp [40]: 21.4 ×10⁻⁶ cm/s | fraction unbound at 10 µM [41]: 0.029 | half-life [42]: 5.7 h | Activity [43]: Non-toxic | Vd [44]: 10.1 L/kg | IC50 [45]: 190 nM | Activity [46]: Non-toxic | inhibition [47]: Dose-dependent effect

Reference: ChEMBL document CHEMBL1154610, “Discovery and preclinical evaluation of [4-[[1-(3-fluorophenyl)methyl]-1H-indazol-5-ylamino]-5-methylpyrrolo[2,1-f][1,2,4]triazin-6-yl]carbamic acid, (3S)-3-morpholinylmethyl ester (BMS-599626), a selective and orally efficacious inhibitor of human epidermal growth factor receptor 1 and 2 kinases” (J Med Chem, 2009)
